Measured values of several laboratories.
Compare with care: the assays were run in different laboratories.
Target: Serine/threonine-protein kinase Nek3 (NEK3, Homo sapiens, UniProt P51956)
Sequence (P51956 1-506, as in one of the studies): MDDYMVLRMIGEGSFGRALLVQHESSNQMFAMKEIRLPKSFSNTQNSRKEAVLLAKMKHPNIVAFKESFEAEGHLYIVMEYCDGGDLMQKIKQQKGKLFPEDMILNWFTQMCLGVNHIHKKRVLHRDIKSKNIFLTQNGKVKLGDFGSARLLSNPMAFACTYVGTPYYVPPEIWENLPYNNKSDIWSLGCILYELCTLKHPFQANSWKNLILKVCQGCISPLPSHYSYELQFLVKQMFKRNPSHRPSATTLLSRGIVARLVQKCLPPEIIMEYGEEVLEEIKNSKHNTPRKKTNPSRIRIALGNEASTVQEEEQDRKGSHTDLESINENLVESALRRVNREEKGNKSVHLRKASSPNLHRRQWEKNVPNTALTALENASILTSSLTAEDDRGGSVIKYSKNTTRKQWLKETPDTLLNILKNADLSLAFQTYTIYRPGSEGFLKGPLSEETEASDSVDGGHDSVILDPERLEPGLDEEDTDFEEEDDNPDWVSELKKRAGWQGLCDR

| Compound | read-out | action | technique | tested at | quantity | result |
| --- | --- | --- | --- | --- | --- | --- |
| Nc1cnc(N2CCc3cc(S(=O)(=O)Nc4c(F)cc(Cl)cc4F)cc(N4CCCC4=O)c32)nc1 | cell-free assay | – | competition with immobilised ligand | 1 µM | remaining binding | 100% |
| CCN(CC)CCNC(=O)c1c(C)[nH]c(/C=C2\C(=O)Nc3ccc(F)cc32)c1C | cell-free assay | – | – | 0.5 µM | remaining signal | 91.6% |
| Nc1c(C(=O)NCc2ccc(C(=O)NCCCC3CCCCC3)cc2)cnn1-c1ccccc1 | cell-free assay | – | competition with immobilised ligand | 0.1 µM | remaining binding | 100% |
| O=C1Nc2ccc(Cl)cc2C1=Cc1cc(Cl)c(O)c(Cl)c1 | cell-free assay | – | – | 0.5 µM | remaining signal | 94% |
| Cn1nc(C(=O)NCc2ccc(C(=O)O)cc2)cc1-c1ccc2[nH]ccc2c1 | cell-free assay | – | competition with immobilised ligand | 0.1 µM | remaining binding | 100% |
| O=C(Nc1cnn(-c2csc(C(=O)NC3COC3)c2)c1)Nc1ccccc1Cl | enzyme activity | inhibitor | – | 5 µM | remaining activity | 103% |
| CC(C)(C)c1nc2c(s1)c1nc(N)ncc1c1ccc(NS(=O)(=O)c3c(F)cccc3F)c(F)c12 | enzyme activity | inhibitor | radiometric | 1 µM | remaining activity | 118% |
| Cc1ccc(NC(=O)c2ccc(C)c(C(F)(F)F)c2)cc1C#Cc1nn(C2CCC(O)CC2)c2ncnc(N)c12 (stereo not drawn) | cell-free assay | – | – | 10 µM | remaining signal | 102% |
| Cn1cnc(Br)c1C1=CN(c2ncnc3[nH]cnc23)CCS1 | enzyme activity | inhibitor | radiometric | 2 µM | inhibition | 79.9% |
| O=C(Nc1cnn(-c2csc(C(=O)NC3COC3)c2)c1)Nc1c(F)cccc1Cl | enzyme activity | inhibitor | – | 5 µM | remaining activity | 87.2% |
| Cc1cc(NC(=O)c2cccc3cc(-c4cccc5[nH]nc(N)c45)ccc23)ccc1F | enzyme activity | inhibitor | – | 0.1 µM | activity vs control | 83% |
| CS(=O)(=O)N1CCCC(NC(=O)[C@H](CCC2CCCCC2)NC(=O)c2ccc(CNC(=O)c3cnc4ccccn34)cc2)C1 (stereo partly drawn) | cell-free assay | – | competition with immobilised ligand | 0.1 µM | remaining binding | 100% |
| c1ccc(CNc2nc(N3CCOc4ccccc43)nc3c2CCCC3)cc1 | target engagement in cells | inhibitor | chemoproteomics | 20 mM | inhibition | 5.9% |
| CNC(=O)c1cc(Oc2ccc(NC(=O)Nc3ccc(Cl)c(C(F)(F)F)c3)cc2)ccn1 | cell-free assay | – | – | 0.5 µM | remaining signal | 97.2% |
| C[C@H](NC(=O)c1cnc2n1[C@](C)(Cc1ccc(C#N)cc1)C(=O)N2c1cc(Cl)c(F)c(Cl)c1)C(=O)NC1(c2ccccn2)CC1 | cell-free assay | – | competition with immobilised ligand | 1 µM | remaining binding | 100% |
| Nc1ncnc2occ(-c3ccc(NC(=O)Nc4cc(C(F)(F)F)ccc4F)cc3)c12 | cell-free assay | inhibitor | – | 20 µM | remaining signal | 63% |
| COc1cccc2c(NCc3ccccc3)nc(-n3c(N)nc4ccccc43)nc12 | target engagement in cells | inhibitor | chemoproteomics | 20 mM | inhibition | 2.9% |
| CO[C@@H](C)c1c(Nc2ccc([C@@H](N(C)C(=O)C3CCS(=O)(=O)CC3)C(F)(F)F)cc2)cnc2cc(Cl)nn12 | cell-free assay | – | competition with immobilised ligand | 1 µM | remaining binding | 61% |
